Results taken from ChEMBL document CHEMBL4118229, “lH-Pyrazolo[3,4-b]quinolin-3-amine derivatives inhibit growth of colon cancer cells via apoptosis and sub G1 cell cycle arrest” (Bioorg Med Chem Lett, 2018).
Each block holds one compound with its values, some of them ahead of it. The source made the active and inactive calls. The calls are words filed in the database; no cut-off is given here.

Columns and labels:
[1] = tested on: DU-145; experiment: Antiproliferative activity against human DU145 cells by MTT assay; assay type: functional, cell-based
[2] = tested on: HEK293; experiment: Antiproliferative activity against human HEK293 cells by MTT assay; assay type: cell-based
[3] = tested on: HCT-116; experiment: Antiproliferative activity against human HCT116 cells by MTT assay; assay type: functional, cell-based
[4] = tested on: HT-29; experiment: Antiproliferative activity against human HT-29 cells by MTT assay; assay type: functional, cell-based
[5] = tested on: A2780; experiment: Antiproliferative activity against human A2780 cells by MTT assay; assay type: functional, cell-based
[6] = tested on: LN-229; experiment: Antiproliferative activity against human LN229 cells by MTT assay; assay type: functional, cell-based
[7] = tested on: PC-3; experiment: Antiproliferative activity against human PC3 cells by MTT assay; assay type: functional, cell-based
[8] = tested on: MDA-MB-231; experiment: Antiproliferative activity against human MDA-MB-231 cells by MTT assay; assay type: functional, cell-based
[9] = tested on: MCF7; experiment: Antiproliferative activity against human MCF7 cells by MTT assay; assay type: functional, cell-based
[10] = tested on: HCT-15; experiment: Antiproliferative activity against human HCT15 cells by MTT assay; assay type: functional, cell-based
[11] = tested on: LoVo; experiment: Antiproliferative activity against human LoVo cells by MTT assay; assay type: functional, cell-based
[12] = tested on: HCT-116; experiment: Cell cycle arrest in human HCT116 cells assessed as subG1 phase accumulation at 20 uM after 24 hrs by propidium iodide staining-based flow cytometric analysis (reference value: 3.81%); assay type: functional
[13] = tested on: HCT-116; experiment: Cell cycle arrest in human HCT116 cells assessed as subG1 phase accumulation at 5 uM after 24 hrs by propidium iodide staining-based flow cytometric analysis (reference value: 3.81%); assay type: functional
[14] = tested on: LoVo; experiment: Cytotoxicity against human LoVo cells at 1 to 30 uM incubated for 72 hrs by inverted microscopy
[15] = tested on: HCT-116; experiment: Cell cycle arrest in human HCT116 cells assessed as S phase accumulation at 20 uM after 24 hrs by propidium iodide staining-based flow cytometric analysis (reference value: 9.18%); assay type: functional
[16] = tested on: HCT-116; experiment: Cell cycle arrest in human HCT116 cells assessed as G2 phase accumulation at 10 uM after 24 hrs by propidium iodide staining-based flow cytometric analysis (reference value: 7.56%); assay type: functional
[17] = tested on: HCT-116; experiment: Cell cycle arrest in human HCT116 cells assessed as G2 phase accumulation at 5 uM after 24 hrs by propidium iodide staining-based flow cytometric analysis (reference value: 7.56%); assay type: functional
[18] = tested on: HCT-116; experiment: Cell cycle arrest in human HCT116 cells assessed as G2 phase accumulation at 20 uM after 24 hrs by propidium iodide staining-based flow cytometric analysis (reference value: 7.56%); assay type: functional
[19] = tested on: HCT-116; experiment: Induction of apoptosis in human HCT116 cells assessed as viable cells at 30 uM after 24 hrs by Alexa Fluor 488 Annexin V/MitoTracker red staining-based flow cytometric analysis (reference value: 92.5%); assay type: functional; conditions: HCT-116, 24 h, read-out: Activity
[20] = tested on: HCT-116; experiment: Induction of apoptosis in human HCT116 cells assessed as chromatin condensation at 5 to 10 uM after 48 hrs by DAPI staining-based fluorescent microscopic analysis; assay type: functional, cell-based
How it was run: (§1)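 HCT116 cells given 5 or 10 μM, or vehicle, for 24 or 48 h. Cells fixed and stained with DAPI. Condensed and fragmented nuclei assessed by fluorescence microscopy at 40X.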

[21] = tested on: HCT-116; experiment: Inhibition of colony formation in human HCT116 cells assessed as decrease in colony size at 5 to 20 uM; assay type: functional, cell-based
How it was run: (§2)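 HCT116 colony formation assay with 5, 10 or 20 μM, or vehicle. Colony number, density and size recorded. Three independent repeats.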

[22] = tested on: HCT-116; experiment: Induction of apoptosis in human HCT116 cells assessed as nuclear condensation at 5 to 10 uM after 24 hrs by DAPI staining-based fluorescent microscopic analysis; assay type: functional, cell-based; how it was run: as §1
[23] = tested on: HCT-116; experiment: Inhibition of colony formation in human HCT116 cells assessed as decrease in reduction in mean colony formation rate at 5 to 20 uM; assay type: functional, cell-based; how it was run: as §2
[24] = tested on: HCT-116; experiment: Cell cycle arrest in human HCT116 cells assessed as G1 phase accumulation at 10 uM after 24 hrs by propidium iodide staining-based flow cytometric analysis (reference value: 78.7%); assay type: functional
[25] = tested on: HCT-116; experiment: Cell cycle arrest in human HCT116 cells assessed as sub G1 phase accumulation after 24 hrs by propidium iodide staining-based flow cytometric analysis; assay type: functional
[26] = tested on: HCT-116; experiment: Induction of apoptosis in human HCT116 cells assessed as apoptotic cells at 30 uM after 24 hrs by Alexa Fluor 488 Annexin V/MitoTracker red staining-based flow cytometric analysis (reference value: 7.48%); assay type: functional
[27] = tested on: HCT-116; experiment: Induction of apoptosis in human HCT116 cells assessed as viable cells at 20 uM after 24 hrs by Alexa Fluor 488 Annexin V/MitoTracker red staining-based flow cytometric analysis (reference value: 92.5%); assay type: functional; conditions: HCT-116, 24 h, read-out: Activity
[28] = tested on: HCT-116; experiment: Induction of apoptosis in human HCT116 cells assessed as apoptotic cells at 20 uM after 24 hrs by Alexa Fluor 488 Annexin V/MitoTracker red staining-based flow cytometric analysis (reference value: 7.48%); assay type: functional
[29] = tested on: HCT-116; experiment: Cell cycle arrest in human HCT116 cells assessed as S phase accumulation at 10 uM after 24 hrs by propidium iodide staining-based flow cytometric analysis (reference value: 9.18%); assay type: functional
[30] = tested on: HCT-116; experiment: Cytotoxicity against human HCT116 cells at 1 to 30 uM incubated for 72 hrs by inverted microscopy
[31] = tested on: HCT-116; experiment: Induction of apoptosis in human HCT116 cells after 24 hrs by Alexa Fluor 488 Annexin V/MitoTracker red staining-based flow cytometric analysis; assay type: functional, cell-based
[32] = tested on: HCT-116; experiment: Cytotoxicity against human HCT116 cells assessed as reduction in cell confluence at 10 to 30 uM after 20 hrs; assay type: functional, cell-based
[33] = tested on: HCT-116; experiment: Induction of apoptosis in human HCT116 cells assessed as apoptotic cells at 10 uM after 24 hrs by Alexa Fluor 488 Annexin V/MitoTracker red staining-based flow cytometric analysis (reference value: 7.48%); assay type: functional
[34] = tested on: HEK293; experiment: Cytotoxicity against human HEK293 cells at 1 to 30 uM incubated for 72 hrs by inverted microscopy; conditions: hek293, 72 h
[35] = tested on: HCT-116; experiment: Induction of apoptosis in human HCT116 cells assessed as viable cells at 10 uM after 24 hrs by Alexa Fluor 488 Annexin V/MitoTracker red staining-based flow cytometric analysis (reference value: 92.5%); assay type: functional; conditions: HCT-116, 24 h, read-out: Activity
[36] = tested on: HCT-116; experiment: Cell cycle arrest in human HCT116 cells assessed as S phase accumulation at 5 uM after 24 hrs by propidium iodide staining-based flow cytometric analysis (reference value: 9.18%); assay type: functional
[37] = tested on: HCT-116; experiment: Cytotoxicity against human HCT116 cells assessed as cell confluence at 10 to 30 uM up to 72 hrs (reference value: 60%); assay type: functional
[38] = tested on: HCT-116; experiment: Induction of apoptosis in human HCT116 cells assessed as viable cells at 5 uM after 24 hrs by Alexa Fluor 488 Annexin V/MitoTracker red staining-based flow cytometric analysis (reference value: 92.5%); assay type: functional; conditions: HCT-116, 24 h, read-out: Activity
[39] = tested on: HCT-116; experiment: Cell cycle arrest in human HCT116 cells assessed as G1 phase accumulation at 20 uM after 24 hrs by propidium iodide staining-based flow cytometric analysis (reference value: 78.7%); assay type: functional
[40] = tested on: HCT-15; experiment: Cytotoxicity against human HCT15 cells at 1 to 30 uM incubated for 72 hrs by inverted microscopy
[41] = tested on: HCT-116; experiment: Cell cycle arrest in human HCT116 cells assessed as G1 phase accumulation at 5 uM after 24 hrs by propidium iodide staining-based flow cytometric analysis (reference value: 78.7%); assay type: functional
[42] = tested on: HCT-116; experiment: Induction of apoptosis in human HCT116 cells assessed as nuclear fragmentation at 5 to 10 uM after 24 hrs by DAPI staining-based fluorescent microscopic analysis; assay type: functional, cell-based; how it was run: as §1
[43] = tested on: HCT-116; experiment: Induction of apoptosis in human HCT116 cells assessed as apoptotic cells at 5 uM after 24 hrs by Alexa Fluor 488 Annexin V/MitoTracker red staining-based flow cytometric analysis (reference value: 7.48%); assay type: functional
[44] = tested on: HCT-116; experiment: Cell cycle arrest in human HCT116 cells assessed as subG1 phase accumulation at 10 uM after 24 hrs by propidium iodide staining-based flow cytometric analysis (reference value: 3.81%); assay type: functional

IC50 [1]: > 100 µM | IC50 [3]: 56.6 µM | IC50 [4]: 42.3 µM | IC50 [5]: 59.9 µM | IC50 [7]: > 100 µM | IC50 [8]: 89.9 µM | IC50 [9]: > 100 µM | IC50 [10]: 44.8 µM | IC50 [11]: 77.5 µM
SMILES: Nc1n[nH]c2nc3cc(Cl)ccc3cc12
IC50 [2]: 36.6 µM | IC50 [6]: 58.6 µM

IC50 [1]: 53.4 µM | IC50 [3]: 2.3 µM | IC50 [4]: 3.9 µM | IC50 [5]: 56.6 µM | IC50 [7]: 87.1 µM | IC50 [8]: 50.6 µM | IC50 [9]: 59.2 µM | IC50 [10]: 9.6 µM | IC50 [11]: 10.2 µM
SMILES: COc1ccc2cc3c(N)n[nH]c3nc2c1
Activity [12]: 55.9% | Activity [13]: 22.4% | Activity [14]: Active | Activity [15]: 7.99% | Activity [16]: 5.3% | Activity [17]: 1.37% | Activity [18]: 0.6% | viability at 30 µM [19]: 46.7% | Activity [20]: Active | IC50 [2]: 45.8 µM | inhibition [21]: Active | Activity [22]: Active | inhibition [23]: Active | Activity [24]: 45.9% | Activity [25]: Dose-dependent effect | Activity [26]: 53.3% | viability at 20 µM [27]: 66% | Activity [28]: 34% | IC50 [6]: 7.8 µM | Activity [29]: 15.1% | Activity [30]: Active | Activity [31]: Dose-dependent effect | Activity [32]: Active | Activity [33]: 31.8% | Activity [34]: Non-Toxic | viability at 10 µM [35]: 68.1% | Activity [36]: 14.5% | Activity [37]: <=20% | viability at 5 µM [38]: 77% | Activity [39]: 33.5% | Activity [40]: Active | Activity [41]: 59.3% | Activity [42]: Active | Activity [43]: 22.9% | Activity [44]: 32%

IC50 [1]: > 100 µM | IC50 [3]: > 100 µM | IC50 [4]: > 100 µM | IC50 [5]: > 100 µM | IC50 [7]: > 100 µM | IC50 [8]: > 100 µM | IC50 [9]: 78.8 µM | IC50 [10]: > 100 µM | IC50 [11]: > 100 µM
SMILES: Cc1cc2cc3c(N)[nH]nc3nc2cc1C
IC50 [2]: > 100 µM | IC50 [6]: 38.9 µM

IC50 [1]: > 100 µM | IC50 [3]: 67.7 µM | IC50 [4]: 95.7 µM | IC50 [5]: 83.9 µM | IC50 [7]: > 100 µM | IC50 [8]: > 100 µM | IC50 [9]: 81.5 µM | IC50 [10]: 58.6 µM | IC50 [11]: 88.6 µM
SMILES: Nc1[nH]nc2nc3ccccc3cc12
IC50 [2]: > 100 µM | IC50 [6]: 7.8 µM
